In ChEMBL document CHEMBL1124871, “Synthesis and antiviral activity of some acyclic and C-acyclic pyrrolo[2,3-d]pyrimidine nucleoside analogues” (J Med Chem, 1990):

Tested on: Human immunodeficiency virus
Test: Inhibitory activity against HIV in Alex cells
Type: functional, organism-based
Settings: Human immunodeficiency virus 1, Alex
Summary of the method: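 Alex cells preinfected with HIV for 3 h at 37 °C; compounds added in 3- or 5-fold dilutions (four for screening, eight for confirmation). Incubated 8 days at 37 °C in CO2, medium/sample changed on day 4. Reverse transcriptase measured on day 8. Uninfected cells exposed to the same dilutions for cytotoxicity. IC50 recorded.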

Point of comparison: `N#Cc1cn(COC(CO)CO)c2nc(N)nc(O)c12`, IC50 3 µM. Against it:
- N#Cc1cn(CC(O)CO)c2nc(N)nc(O)c12 (centres undefined) — higher, > 200 µM
- CSc1c(C#N)c2c(N)ncnc2n1COCCO — higher, > 200 µM
- CSc1c(C(N)=O)c2c(O)nc(N)nc2n1COC(CO)CO — higher, > 200 µM
- NC(=O)c1cn(COCCO)c2nc(N)nc(O)c12 — higher, > 200 µM
- N#Cc1cn(COCCO)c2nc(N)nc(O)c12 — higher, > 200 µM
- CSc1c(C(N)=O)c2c(N)ncnc2n1CC(O)CO (centres undefined) — higher, > 200 µM
- NC(=O)c1cn(CC(O)CO)c2nc(N)nc(O)c12 (centres undefined) — higher, > 200 µM
- CSc1c(C#N)c2c(O)nc(N)nc2n1COC(CO)CO — higher, > 200 µM
- CSc1c(C#N)c2c(O)nc(N)nc2n1CC(O)CCO (centres undefined) — higher, > 200 µM
- N#Cc1cn(CC(O)CCO)c2ncnc(N)c12 (centres undefined) — higher, > 200 µM
- CSc1c(C#N)c2c(O)nc(N)nc2n1CC(O)CO (centres undefined) — higher, > 200 µM
- CSc1c(C#N)c2c(O)nc(N)nc2n1COCCO — higher, > 200 µM
- N#Cc1cn(COCCO)c2ncnc(N)c12 — 15-fold higher, 46 µM
- NC(=O)c1cn(COCCO)c2ncnc(N)c12 — higher, > 200 µM
- CSc1c(C(N)=O)c2c(N)ncnc2n1COCCO — higher, > 200 µM
- NC(=O)c1cn(COC(CO)CO)c2ncnc(N)c12 — higher, > 200 µM
- CSc1c(C(N)=O)c2c(N)ncnc2n1CC(O)CCO (centres undefined) — higher, > 200 µM
- CSc1c(C#N)c2c(N)ncnc2n1CC(O)CO (centres undefined) — higher, > 200 µM
- NC(=O)c1cn(COC(CO)CO)c2nc(N)nc(O)c12 — higher, > 200 µM
- N#Cc1cn(CC(O)CO)c2ncnc(N)c12 (centres undefined) — 66-fold higher, 197 µM
- N#Cc1cn(CC(O)CCO)c2nc(N)nc(O)c12 (centres undefined) — higher, > 200 µM
- CSc1c(C(N)=O)c2c(N)ncnc2n1COC(CO)CO — higher, > 200 µM
- CSc1c(C(N)=O)c2c(O)nc(N)nc2n1CC(O)CO (centres undefined) — higher, > 200 µM
- NC(=O)c1cn(CC(O)CO)c2ncnc(N)c12 (centres undefined) — higher, > 200 µM
- NC(=O)c1cn(CC(O)CCO)c2ncnc(N)c12 (centres undefined) — higher, > 200 µM
- CSc1c(C(N)=O)c2c(O)nc(N)nc2n1CC(O)CCO (centres undefined) — higher, > 200 µM
- CSc1c(C#N)c2c(N)ncnc2n1COC(CO)CO — 6.7-fold higher, 20 µM
- NC(=O)c1cn(CC(O)CCO)c2nc(N)nc(O)c12 (centres undefined) — higher, > 200 µM
- CSc1c(C#N)c2c(N)ncnc2n1CC(O)CCO (centres undefined) — 33-fold higher, 100 µM
- Cc1cn([C@H]2C[C@H](N=[N+]=[N-])[C@@H](CO)O2)c(=O)[nH]c1=O [ZIDOVUDINE] — 300-fold lower, 0.01 µM

Tested on: Human alphaherpesvirus 2
Test: Inhibitory activity against herpes simplex virus
Type: functional, organism-based
Settings: not given
Summary of the method: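 One-day-old confluent HEp-2 monolayers preinfected 1.5 h at 37 °C with HSV-2 (G and Lovelace strains); 3-fold dilutions over seven points, 72 h at 37 °C. Virus presence and toxicity scored visually by CPE. Uninfected cells with compound served as cytotoxicity control; virus inoculum checked by back-titration. IC50 recorded.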

Compound `Nc1nc2c(ncn2COC(CO)CO)c(=O)[nH]1` [GANCICLOVIR] has an IC50 of 32 µM.

Tested on: not listed separately
Test: Therapeutic ratio at 400 uM toxicity to Alex cells.
Type: cell-based
Settings: human

Work on `N#Cc1cn(COC(CO)CO)c2nc(N)nc(O)c12` yielded a selectivity ratio of 133.

Work on `CSc1c(C#N)c2c(N)ncnc2n1COC(CO)CO` yielded a selectivity ratio at 400 µM of 40.
